Laboratory results taken from ChEMBL document CHEMBL1933007, “Novel brain penetrant benzofuropiperidine 5-HT₆ receptor antagonists” (Bioorg Med Chem Lett, 2012).

test system: not listed separately; test: Dissociation constant, pKa of the compound; type: physicochemical
Method in brief: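 pKa is a calculated value, not a measured one.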

SMILES | pKa
CC1(C(F)(F)F)NCCc2c1oc1cc(S(=O)(=O)c3cccc(F)c3)ccc21 (stereo not drawn) | 5.7

test system: not listed separately; test: Half life in dog liver microsomes; type: ADME, Canis lupus familiaris, Microsome

SMILES | half-life
O=S(=O)(c1cccc(F)c1)c1ccc2c3c(oc2c1)CNCC3 | 10.3 min

biological target: 5-hydroxytryptamine receptor 6 (Rattus norvegicus, UniProt P31388); test: Displacement of [3H]LSD from full length rat 5HT6 receptor
Method in brief: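 Radioligand binding with [³H]LSD on membranes from cells expressing full-length rat 5-HT6R.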

Chain of 5-hydroxytryptamine receptor 6 (Rattus norvegicus, UniProt P31388) (P31388 whole entry): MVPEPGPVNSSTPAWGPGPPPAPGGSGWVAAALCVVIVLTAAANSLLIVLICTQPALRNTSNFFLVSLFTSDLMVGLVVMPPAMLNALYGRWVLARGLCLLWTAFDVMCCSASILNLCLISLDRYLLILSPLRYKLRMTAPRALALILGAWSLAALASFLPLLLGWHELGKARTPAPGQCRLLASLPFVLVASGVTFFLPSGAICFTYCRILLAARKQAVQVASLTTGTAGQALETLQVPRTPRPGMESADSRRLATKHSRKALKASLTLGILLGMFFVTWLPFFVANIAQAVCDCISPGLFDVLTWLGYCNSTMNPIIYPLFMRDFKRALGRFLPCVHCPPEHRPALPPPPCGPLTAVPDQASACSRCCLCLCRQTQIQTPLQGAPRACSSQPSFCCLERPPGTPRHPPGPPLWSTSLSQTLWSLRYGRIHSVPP

SMILES | Ki
CC1(C)NCCc2c1oc1cc(S(=O)(=O)c3ccccc3)ccc21 | 41 nM
O=S(=O)(c1ccccc1)c1ccc2oc3c(c2c1)CCNC3 | 156 nM
COc1cccc(S(=O)(=O)c2ccc3c4c(oc3c2)CNCC4)c1 | 34 nM
O=S(=O)(c1cccc(F)c1)c1ccc2c3c(oc2c1)CNCC3 | 6.9 nM
O=S(=O)(c1cccc(F)c1)c1ccc2c3c(oc2c1)C1(CCCOC1)NCC3 (racemic) | 38.3 nM
O=S(=O)(c1ccccc1)c1ccc2c3c(oc2c1)CNCC3 | 9.8 nM

biological target: T1, 5-hydroxytryptamine receptor 6 (Homo sapiens, UniProt P50406); test: Antagonist activity at human recombinant 5-HT6 receptor expressed human astrocytoma cells assessed as inhibition of 5-HT-induced cAMP accumulation after 10 mins preincubation by HTRF assay
T1 sequence (P50406 whole entry): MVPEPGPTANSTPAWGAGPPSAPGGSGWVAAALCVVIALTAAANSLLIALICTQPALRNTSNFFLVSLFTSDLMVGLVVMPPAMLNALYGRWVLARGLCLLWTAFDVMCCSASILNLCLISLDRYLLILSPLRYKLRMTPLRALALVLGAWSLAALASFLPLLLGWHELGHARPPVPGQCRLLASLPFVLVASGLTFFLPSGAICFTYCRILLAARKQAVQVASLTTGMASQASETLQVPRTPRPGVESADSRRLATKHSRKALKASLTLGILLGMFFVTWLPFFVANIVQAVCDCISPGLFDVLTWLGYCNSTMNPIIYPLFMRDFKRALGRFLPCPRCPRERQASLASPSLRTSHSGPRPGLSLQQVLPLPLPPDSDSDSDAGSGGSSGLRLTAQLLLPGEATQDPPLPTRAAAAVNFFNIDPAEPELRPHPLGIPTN

SMILES | IC50
CC1(C)NCCc2c1oc1cc(S(=O)(=O)c3ccccc3)ccc21 | 34 nM
COc1cccc(S(=O)(=O)c2ccc3c4c(oc3c2)CNCC4)c1 | 21 nM
COc1cccc(S(=O)(=O)c2ccc3c4c(oc3c2)C(C)(C)NCC4)c1 | 68.6 nM
O=S(=O)(c1cccc(F)c1)c1ccc2c3c(oc2c1)CNCC3 | 3.6 nM
O=S(=O)(c1ccccc1)c1ccc2c3c(oc2c1)CNCC3 | 8.5 nM

biological target: Voltage-gated inwardly rectifying potassium channel KCNH2 (Homo sapiens, UniProt Q12809); test: Inhibition of human ERG by patch express assay
Sequence (Q12809 whole entry): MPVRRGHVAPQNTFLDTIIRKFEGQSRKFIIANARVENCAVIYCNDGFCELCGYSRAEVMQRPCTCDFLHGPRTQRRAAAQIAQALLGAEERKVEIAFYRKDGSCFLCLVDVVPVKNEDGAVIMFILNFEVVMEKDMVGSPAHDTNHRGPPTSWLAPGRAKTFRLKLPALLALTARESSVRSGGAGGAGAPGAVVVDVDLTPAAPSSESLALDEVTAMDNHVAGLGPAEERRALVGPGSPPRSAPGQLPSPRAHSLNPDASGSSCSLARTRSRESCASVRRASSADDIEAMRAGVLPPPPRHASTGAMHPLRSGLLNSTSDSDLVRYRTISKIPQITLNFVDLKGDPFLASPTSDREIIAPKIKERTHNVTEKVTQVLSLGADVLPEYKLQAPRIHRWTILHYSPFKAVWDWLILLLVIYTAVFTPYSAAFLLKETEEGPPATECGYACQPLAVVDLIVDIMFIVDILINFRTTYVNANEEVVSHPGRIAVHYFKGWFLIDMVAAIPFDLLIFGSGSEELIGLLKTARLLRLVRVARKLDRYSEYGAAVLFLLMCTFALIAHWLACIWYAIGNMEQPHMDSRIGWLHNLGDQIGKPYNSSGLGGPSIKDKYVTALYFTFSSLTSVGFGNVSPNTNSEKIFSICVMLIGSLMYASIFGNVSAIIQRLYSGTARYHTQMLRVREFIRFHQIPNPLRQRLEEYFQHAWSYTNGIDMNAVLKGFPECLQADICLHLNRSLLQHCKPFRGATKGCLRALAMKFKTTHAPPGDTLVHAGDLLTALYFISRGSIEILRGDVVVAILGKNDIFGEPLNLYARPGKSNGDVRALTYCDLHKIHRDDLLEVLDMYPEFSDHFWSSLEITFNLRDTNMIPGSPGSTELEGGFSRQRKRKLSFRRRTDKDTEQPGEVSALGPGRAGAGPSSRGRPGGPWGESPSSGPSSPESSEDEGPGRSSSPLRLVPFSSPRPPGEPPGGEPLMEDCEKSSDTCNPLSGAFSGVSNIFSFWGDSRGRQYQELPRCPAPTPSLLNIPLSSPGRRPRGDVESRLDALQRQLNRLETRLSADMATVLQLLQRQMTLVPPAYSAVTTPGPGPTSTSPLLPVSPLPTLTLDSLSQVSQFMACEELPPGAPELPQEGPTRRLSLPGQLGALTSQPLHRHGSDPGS

SMILES | IC50
O=S(=O)(c1cccc(F)c1)c1ccc2c3c(oc2c1)C1(CCCOC1)NCC3 (racemic) | 13.6 µM

test system: not listed separately; test: Half life in rat liver microsomes; type: ADME, Microsome

SMILES | half-life
O=S(=O)(c1cccc(F)c1)c1ccc2c3c(oc2c1)CNCC3 | < 5 min

biological target: T1, 5-hydroxytryptamine receptor 6; test: Displacement of [3H]LSD from full length human 5HT6 receptor
Method in brief: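 Radioligand binding with [³H]LSD on membranes from cells expressing full-length human 5-HT6R.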

SMILES | Ki
CC1(C)NCCc2c1oc1cc(S(=O)(=O)c3ccccc3)ccc21 | 7.7 nM
O=S(=O)(c1ccccc1)c1ccc2oc3c(c2c1)CCNC3 | 46 nM
O=S(=O)(c1ccc(F)cc1)c1ccc2c3c(oc2c1)CNCC3 | 22 nM
COc1cccc(S(=O)(=O)c2ccc3c4c(oc3c2)CNCC4)c1 | 5.6 nM
COc1cccc(S(=O)(=O)c2ccc3c4c(oc3c2)C(C)(C)NCC4)c1 | 17.5 nM
O=S(=O)(c1cccc(F)c1)c1ccc2c3c(oc2c1)CNCC3 | 1.6 nM
CC1(C(F)(F)F)NCCc2c1oc1cc(S(=O)(=O)c3cccc(F)c3)ccc21 (stereo not drawn) | 139 nM
O=S(=O)(c1ccccc1)c1ccc2c3c(oc2c1)CNCC3 | 2.7 nM
